# Screening results as filed in PubChem BioAssay.
# TRPC4 potent: allosterically enhances the mouse TRPC4 cation channel; Q9QUQ5; HEK293 TRPC4beta/mu-opioid, DAMGO EC20, Fluo-4 Ca2+ flux; hits give high values; B-score at 10 µM; 310,000 compounds, 0.42% hits;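 active = B-score of calcium response area above 5 SD of library B-scores, with initial fluorescence ratio within 5 SD of library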;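 note: B-score of integrated fluorescence ratio over time as area under calcium response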
# TRPC4 block: blocks the mouse TRPC4 cation channel; 300,000 compounds, 0.39% hits; AID 2247; HEK293 TRPC4beta/mu-opioid, DAMGO-evoked Fluo4 calcium flux; hits give low values; B-score at 10 µM;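 active = B-score over 3 SD under the library average, no early fluorescence shift, positive overall ratio signal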
#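 Assay system – HEK293 line stably carrying TRPC4beta and mu-opioid receptor · Doses – single dose · Detection – Fluo4 calcium-dye fluorescence, kinetic read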
# TRPC6 inhibitor: mouse TRPC6 channel inhibition | 310,000 compounds, 1.1% hits | Q61143 | AID 2553 | B-score at 10 µM | HEK293-TRPC6, membrane potential dye, ACh-evoked depolarization; hits give low values;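 active = B-score under library mean minus 3 SD, initial fluorescence not abnormally high, positive integrated signal ratio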;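 note: B-score derived from integrated fluorescence ratio over the kinetic read; more negative B-score means stronger inhibition of depolarization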
# TRPC4 agonist: activators of mouse TRPC4 channel; HEK293 TRPC4beta/mu-opioid, Fluo4 calcium fluorescence; hits give high values; B-score at 10 µM; 310,000 compounds, 0.49% hits; AID 2237;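 active = B-score above 5 SD of library B-scores, and initial fluorescence ratio not above library mean plus 5 SD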;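 note: positive B-score marks a calcium rise read as TRPC4 activation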
#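 Assay system: HEK293 cells stably co-expressing mouse TRPC4beta and mu-opioid receptor / Timing: Fluo4 dye loading 45 min at room temperature, 110 s recording / Signal: Fluo4 calcium-sensitive dye fluorescence, kinetic, 1 Hz baseline / Read-out: integrated baseline-normalised fluorescence ratio, converted to per-well B score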
# TRPC6 activator: mouse TRPC6 channel activation; Q61143; HEK293-TRPC6 membrane potential dye fluorescence; hits give high values; B-score at 10 µM; 310,000 compounds, 0.13% hits; AID 2550;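 active = B-score of the integrated fluorescence ratio above library mean plus 3 SD, and starting fluorescence ratio within library mean plus 5 SD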;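 note: higher score means more depolarization so channel activation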
# TRPC4 sel inh 2: second check of whether TRPC6 inhibitors also affect mouse TRPC4; shares compounds with TRPC6 inhibitor; HEK293 TRPC4/MOR, membrane potential dye fluorescence; channel activated by saturating DAMGO dose; inhibition, % at 10 µM; 920 compounds, 42% hits;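 active = compounds whose fluorescence signal differed from control wells by over 3 SD, either direction, in both duplicate plates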
# TRPC4 spec: tests whether TRPC6 inhibitors also affect mouse TRPC4. shares compounds with TRPC6 inhibitor. HEK293 TRPC4/mu-opioid, membrane potential fluorescence. activity change, negative = inhibition, % at 10 µM. 920 compounds, 61% hits. AID 2777;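 active = rise or fall in signal beyond 3 SD of buffer-only wells in both replicate plates, either sign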;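 note: integrated kinetic ratio of fluorescence range over baseline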
# HEK293 MPD ctr 2-1: parental HEK293 nonspecific activity of TRPC6 inhibitors, second screen; signal change vs control, % at 10 µM; 920 compounds, 31% hits; parental HEK293 membrane potential dye fluorescence; maximal acetylcholine challenge after compound addition; shares compounds with TRPC6 inhibitor;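 active = membrane potential signal moving either way by over 3 SD of the maximum-effect control, in both duplicate plates, meaning non-specific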
# HEK293 MPD ctr-1: counter-screen for TRPC6 inhibitors: effect in parental HEK293 cells. shares compounds with TRPC6 inhibitor. parental HEK293 membrane potential dye fluorescence. membrane potential signal change, % at 10 µM. 920 compounds, 60% hits. AID 2780;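 active = membrane potential signal shifting up or down by more than 3 SD of buffer-only wells, on both duplicate plates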
# HEK293 MPD ctr-2: parental HEK293 nonspecific activity of TRPC6 modulators. shares compounds with TRPC6 inhibitor. membrane potential dye fluorescence. membrane potential signal change, % at 10 µM. 2,400 compounds, 51% hits;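 active = membrane potential signal moves up or down beyond 5 SD from buffer-only wells, on both duplicate plates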
# HEK293 MPD ctr 2-2: second counter-screen for TRPC6 modulators: effect in parental HEK293 cells | shares compounds with TRPC6 inhibitor | membrane potential dye fluorescence; after compound, maximal acetylcholine stimulation | inhibition, % at 10 µM | 2,400 compounds, 14% hits | AID 488926;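 active = membrane potential signal drops by more than 5 SD from the mean control signal, in both duplicate plates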;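 note: plate controls were acetylcholine ECmax control wells for no effect and buffer only wells for full effect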
# TRPC4 ctr mod: mouse TRPC4 off-target activity of TRPC6 modulators. AID 488927. HEK293 TRPC4/mu-opioid, membrane potential fluorescence. percent change from control (negative = decrease, positive = increase), % at 10 µM. 2,400 compounds, 69% hits. shares compounds with TRPC6 inhibitor;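 active = membrane potential signal moved up or down beyond 5 SD of buffer control wells, in both duplicate plates, actives on both sides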;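 note: plate controls were assay buffer wells for no effect and DAMGO maximal-effect wells for full effect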
# TRPC4 ctr inh 2: second selectivity test of TRPC6 modulators against mouse TRPC4; shares compounds with TRPC6 inhibitor; HEK293 TRPC4/mu-opioid, membrane potential dye fluorescence; stimulated with maximal-effect DAMGO; inhibition, % at 10 µM; 2,400 compounds, 55% hits; AID 488928;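 active = drop in membrane potential signal beyond 5 SD of the control wells in both duplicate plates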;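 note: TRPC4 counter screen for TRPC6 hits run under conditions tuned for TRPC6 not TRPC4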
# TRPC6 inh conf: mouse TRPC6 inhibitor confirmation; AID 488960; 3,300 compounds, 43% hits; inhibition, % at 10 µM; HEK293-TRPC6, membrane potential dye, ACh-evoked depolarization; shares compounds with TRPC6 inhibitor;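 active = fluorescence ratio falls more than 5 SD below the full-stimulation control mean, in both duplicate runs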;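 note: integrated fluorescence ratio of peak minus minimum over baseline after agonist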
# TRPC6 act conf: mouse TRPC6 activator confirmation; 2,800 compounds, 11% hits; HEK293-TRPC6 membrane potential dye fluorescence, FDSS; activation, % at 10 µM; shares compounds with TRPC6 inhibitor;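 active = ratio signal rise beyond 5 SD above unstimulated control wells' mean, seen in both duplicate runs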;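 note: plate controls were buffer EC0 wells for no effect and acetylcholine ECmax response for full effect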
# * = called active by the depositor; i = inactive; / = no result shown. A selection: hits, their analogues and other compounds. The true share with any hit is near 2.3%.
SMILES,TRPC4 potent,TRPC4 block,TRPC6 inhibitor,TRPC4 agonist,TRPC6 activator,HEK293 MPD ctr-2,HEK293 MPD ctr 2-2,TRPC4 ctr mod,TRPC4 ctr inh 2,TRPC6 inh conf,TRPC6 act conf,others
COc1ccccc1OCC(=O)Nc1cc2c(cc1C(=O)O)OCCCO2,i,i,i,i,i,/,/,/,/,/,/,
CCOC(=O)C(CCCCOc1cccc(CC)c1)C(=O)OCC,i,i,i,i,i,/,/,/,/,/,/,
NCCCCCc1nnc(SCc2ccc(Cl)c(Cl)c2)o1,i,i,-6.2*,i,i,i,i,i,66%*,60%*,i,
CCOc1ncccc1C(=O)Nc1ccc(C)cn1,i,i,i,i,i,/,/,/,/,/,/,
CCOC(=O)c1c2n(c3c(NCc4ccccc4)ncnc13)CCCC2,i,i,-5.2*,i,i,-94%*,66%*,-16%*,46%*,54%*,i,
Cc1ccc(C(OCC(C)(C)C[N+](C)(C)C)c2ccccc2)cc1 (stereo unspecified),i,i,-8.1*,i,i,/,/,/,/,i,i,TRPC4 sel inh 2=i;TRPC4 spec=i;HEK293 MPD ctr 2-1=19%*;HEK293 MPD ctr-1=i
CC(NC(=O)CNC(=O)c1cccc(Cl)c1)c1ccccc1 (stereo unspecified),i,i,i,i,i,/,/,/,/,/,/,
O=C(NC12CC3CC(CC(C3)C1)C2)c1cc(F)c(F)c(F)c1F,i,i,i,i,i,/,/,/,/,/,/,
Cc1cc(=O)oc2c(C)c(OCC(=O)NC3CCN(Cc4ccccc4)CC3)ccc12,i,i,i,i,i,/,/,/,/,/,/,
CCN(CC)CCNC(=O)Cn1nc(Cc2ccncc2)c2ccccc2c1=O,i,i,-6.2*,i,i,i,i,i,i,i,i,
COc1ccc2c(c1)-c1c(ssc1=S)C(C)(C)N2,i,i,-5.6*,i,i,-164%*,i,-33%*,60%*,46%*,i,
CCNC(=O)NC1c2ccccc2CSc2ccccc21 (stereo unspecified),i,i,i,i,i,/,/,/,/,/,/,
O=C1C=C(O)CC(c2ccc(Cl)cc2)C1 (stereo unspecified),i,i,i,i,i,/,/,/,/,/,/,
N#Cc1cccc(NC(=O)CNc2cccc(S(=O)(=O)N3CCCCC3)c2)c1,i,i,i,i,i,/,/,/,/,/,/,
CN(C)CC/C=C1\c2ccccc2COc2ccccc21,i,i,i,i,i,/,/,/,/,/,/,
O=C1/C(=C/c2ccccc2)SC(=S)N1N1C(=O)C2CC2C1=O (stereo unspecified),i,i,-8.8*,i,i,/,/,/,/,i,i,TRPC4 sel inh 2=i;TRPC4 spec=i;HEK293 MPD ctr 2-1=i;HEK293 MPD ctr-1=i
CC(C)(C)C(=O)Cn1c(=N)n(Cc2ccccc2Cl)c2ccccc21,i,i,-5.5*,i,i,164%*,i,22%*,77%*,48%*,/,
COc1cc(/C=C(\C#N)c2ccccn2)cc(OC)c1O,i,i,-5.1*,i,14*,458%*,72%*,66%*,i,46%*,146%*,
COc1cccc(N=Nc2c(N)[nH]n3c(=O)cc(-c4ccccc4)nc23)c1,i,i,-5.3*,i,i,i,i,-20%*,66%*,i,i,
Cc1ccc(-n2nc3c(c2NC(=O)c2c(-c4ccccc4Cl)noc2C)CS(=O)(=O)C3)c(C)c1,i,i,-5.5*,i,i,100%*,i,24%*,i,i,/,
COc1cc2c(cc1OC)C(c1ccc(Cl)cc1)=NCC2,i,i,-6.2*,i,i,-275%*,i,-40%*,52%*,44%*,i,
Cc1ccc(S(=O)(=O)/C(C#N)=C/c2c(N3CCN(C)CC3)nc3c(C)cccn3c2=O)cc1,i,i,-6.8*,i,i,i,i,-17%*,83%*,i,i,
Cc1cc(N2CCN(c3nc(-c4ccccc4)cs3)CC2)c2ccccc2n1,i,i,i,i,i,/,/,/,/,/,/,
CCOC(=O)c1cnc2ccc(C)cc2c1NCCO,i,i,-8.2*,i,i,/,/,/,/,i,i,TRPC4 sel inh 2=i;TRPC4 spec=-12%*;HEK293 MPD ctr 2-1=6.5%*;HEK293 MPD ctr-1=-279%*
CCOC(=O)C1(CCOc2ccccc2)CCN(CCCn2cccn2)CC1,i,i,i,i,i,/,/,/,/,/,/,
COCCC(=O)N1CCC(Oc2ccc(C(=O)N3CCCC(CCCO)C3)cc2)CC1 (stereo unspecified),i,i,i,i,i,/,/,/,/,/,/,
CCCn1nc(C(=O)NNC(=O)c2cccc(S(=O)(=O)NC(C)C)c2)c2ccccc2c1=O,i,i,i,i,i,/,/,/,/,/,/,
CCOC(=O)C(=O)Nc1ccc(OCc2ccccc2)cc1,i,i,i,i,i,/,/,/,/,/,/,
COc1cc2c(cc1OC)C(c1ccc(-c3ccccc3Cl)o1)=NCC2,i,i,-6.2*,i,i,-190%*,i,-48%*,52%*,40%*,i,
